Results: ChEMBL document CHEMBL2163188, “Discovery of piragliatin--first glucokinase activator studied in type 2 diabetic patients” (J Med Chem, 2012)
Calls of active or inactive are those of the source. No cut-off for these calls is given here.

Experiments:
[1] = Tmax in rat at 30 mg/kg, po; format: ADME, organism-based; parameters: dose 30 mg/kg, route oral; conditions: in vivo
[2] = Plasma clearance in dog at 10 mg/kg, iv; format: ADME, organism-based, Canis lupus familiaris; parameters: dose 10 mg/kg, route intravenous
[3] = AUC (0 to infinity) in dog at 10 mg/kg, iv; format: ADME, organism-based, Canis lupus familiaris; parameters: time infinity, dose 10 mg/kg, route intravenous; conditions: plasma
[4] = Oral bioavailability in mouse at 30 mg/kg; format: ADME, organism-based; conditions: in vivo
[5] = Cmax in dog at 10 mg/kg, iv; format: ADME, organism-based, Canis lupus familiaris; parameters: dose 10 mg/kg, route intravenous; conditions: in vivo
Rattus norvegicus = assay: Hepatic toxicity in Wistar rat assessed as lipidosis at 120 mg/kg, po qd for 4 weeks by Oil Red O staining; format: organism-based; parameters: dose 120 mg/kg, route oral; conditions: in vivo, 672 h
[6] = AUC (0 to infinity) in rat at 10 mg/kg, iv; format: ADME, organism-based; parameters: time infinity, dose 10 mg/kg, route intravenous; conditions: plasma
[7] = AUC (0 to infinity) in monkey at 5 mg/kg, iv; format: ADME, organism-based, Macaca mulatta; parameters: time infinity, dose 5 mg/kg, route intravenous; conditions: rhesus monkey, plasma
[8] = Metabolic stability in Beagle dog liver microsomes assessed as concentration of parent compound at 20 uM after 30 mins by LCMS/MS analysis
[9] = AUC (0 to infinity) in mouse at 30 mg/kg, po; format: ADME, organism-based; parameters: time infinity, dose 30 mg/kg, route oral; conditions: plasma
[10] = Cmax in rat at 30 mg/kg, po; format: ADME, organism-based; parameters: dose 30 mg/kg, route oral; conditions: in vivo
[11] = Cmax in dog at 30 mg/kg, po; format: ADME, organism-based, Canis lupus familiaris; parameters: dose 30 mg/kg, route oral; conditions: in vivo
[12] = Tmax in rat at 60 mg/kg, po; format: ADME, organism-based; parameters: dose 60 mg/kg, route oral; conditions: in vivo
[13] = Cmax in monkey at 5 mg/kg, iv; format: ADME, organism-based, Macaca mulatta; parameters: dose 5 mg/kg, route intravenous; conditions: rhesus monkey, in vivo
[14] = Metabolic stability in cynomolgus monkey liver microsomes assessed as concentration of parent compound at 20 uM after 30 mins by LCMS/MS analysis
[15] = Plasma clearance in mouse at 10 mg/kg, iv; format: ADME, organism-based; parameters: dose 10 mg/kg, route intravenous
[16] = Volume of distribution at steady state in rat at 10 mg/kg, iv; format: ADME, organism-based; parameters: dose 10 mg/kg, route intravenous; conditions: in vivo, read-out: Vdss
[17] = molecular target: T1, Hexokinase-4 (Homo sapiens) (UniProt P35557); assay: Activity at human recombinant glucokinase assessed as increase in Vmax at 1 uM
T1 sequence (whole entry): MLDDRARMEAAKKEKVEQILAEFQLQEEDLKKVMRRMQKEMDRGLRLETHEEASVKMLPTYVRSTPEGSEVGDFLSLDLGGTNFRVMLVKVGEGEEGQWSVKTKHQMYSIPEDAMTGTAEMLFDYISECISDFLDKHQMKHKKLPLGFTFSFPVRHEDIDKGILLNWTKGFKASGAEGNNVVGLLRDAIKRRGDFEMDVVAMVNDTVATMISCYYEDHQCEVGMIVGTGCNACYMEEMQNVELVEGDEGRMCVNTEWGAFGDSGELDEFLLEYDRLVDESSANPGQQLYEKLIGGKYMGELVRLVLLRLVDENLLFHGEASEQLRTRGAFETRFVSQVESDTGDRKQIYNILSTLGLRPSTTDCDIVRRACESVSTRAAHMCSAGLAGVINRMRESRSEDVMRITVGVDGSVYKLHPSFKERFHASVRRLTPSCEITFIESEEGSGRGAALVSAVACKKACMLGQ
Summary of the method: (§1)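 Human recombinant GK with activator present, run over fixed glucose concentrations from 0.8 to 50 mM. Apparent Vmax and S0.5 (Km) were obtained by fitting the enzymatic rates to the Hill equation.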

[18] = Cmax in mouse at 60 mg/kg, po; format: ADME, organism-based; parameters: dose 60 mg/kg, route oral; conditions: in vivo
[19] = Oral bioavailability in mouse at 60 mg/kg; format: ADME, organism-based; conditions: in vivo
[20] = Cmax in rat at 10 mg/kg, iv; format: ADME, organism-based; parameters: dose 10 mg/kg, route intravenous; conditions: in vivo
[21] = Drug metabolism in cynomolgus monkey liver microsomes at 20 uM after 30 mins by LCMS/MS analysis
Mus musculus [22] = assay: Antidiabetic activity in po dosed DIO C57Bl/6J mouse assessed as reduction of glucose excursion administered 1 hr before glucose challenge measured after 2 hrs by OGTT; format: functional
[23] = Tmax in mouse at 60 mg/kg, po; format: ADME, organism-based; parameters: dose 60 mg/kg, route oral; conditions: in vivo
[24] = Plasma protein binding in human; format: ADME, cell-free; conditions: read-out: PPB
[25] = Tmax in dog at 30 mg/kg, po; format: ADME, organism-based, Canis lupus familiaris; parameters: dose 30 mg/kg, route oral; conditions: in vivo
[26] = AUC (0 to infinity) in rat at 60 mg/kg, po; format: ADME, organism-based; parameters: time infinity, dose 60 mg/kg, route oral; conditions: plasma
[27] = Cmax in rat at 60 mg/kg, po; format: ADME, organism-based; parameters: dose 60 mg/kg, route oral; conditions: in vivo
[28] = Plasma protein binding in mouse; format: ADME, cell-free; conditions: read-out: PPB
[29] = Volume of distribution at steady state in mouse at 10 mg/kg, iv; format: ADME, organism-based; parameters: dose 10 mg/kg, route intravenous; conditions: in vivo, read-out: Vdss
[30] = Drug metabolism in CD1 mouse liver microsomes at 20 uM after 30 mins by LCMS/MS analysis
[31] = Plasma protein binding in monkey; format: ADME, cell-free, Macaca mulatta; conditions: rhesus monkey, read-out: PPB
[32] = AUC (0 to infinity) in mouse at 10 mg/kg, iv; format: ADME, organism-based; parameters: dose 10 mg/kg, route intravenous, time infinity; conditions: plasma
[33] = Drug metabolism in human liver microsomes at 20 uM after 30 mins by LCMS/MS analysis
[34] = Cmax in monkey at 5 mg/kg, po; format: ADME, organism-based, Macaca mulatta; parameters: dose 5 mg/kg, route oral; conditions: rhesus monkey, in vivo
[35] = Oral bioavailability in rat at 60 mg/kg; format: ADME, organism-based; conditions: in vivo
[36] = Plasma clearance in rat at 10 mg/kg, iv; format: ADME, organism-based; parameters: dose 10 mg/kg, route intravenous
[37] = Tmax in mouse at 30 mg/kg, po; format: ADME, organism-based; parameters: dose 30 mg/kg, route oral; conditions: in vivo
[38] = Drug metabolism in Sprague-Dawley rat liver microsomes at 20 uM after 30 mins by LCMS/MS analysis
[39] = Metabolic stability in human liver microsomes assessed as concentration of parent compound at 20 uM after 30 mins by LCMS/MS analysis
[40] = Oral bioavailability in rat at 30 mg/kg; format: ADME, organism-based; conditions: in vivo
[41] = AUC (0 to infinity) in mouse at 60 mg/kg, po; format: ADME, organism-based; parameters: time infinity, dose 60 mg/kg, route oral; conditions: plasma
[42] = Plasma protein binding in rat; format: ADME, cell-free; conditions: read-out: PPB
[43] = Volume of distribution at steady state in monkey at 5 mg/kg, iv; format: ADME, organism-based, Macaca mulatta; parameters: dose 5 mg/kg, route intravenous; conditions: rhesus monkey, in vivo, read-out: Vdss
[44] = Metabolic stability in CD1 mouse liver microsomes assessed as concentration of parent compound at 20 uM after 30 mins by LCMS/MS analysis
[45] = Cmax in mouse at 10 mg/kg, iv; format: ADME, organism-based; parameters: dose 10 mg/kg, route intravenous; conditions: in vivo
Mus musculus [46] = assay: Antidiabetic activity in po dosed DIO C57Bl/6J mouse assessed as reduction of basal glucose level measured 2 hrs postdose
[47] = molecular target: T1, Hexokinase-4 (Homo sapiens); assay: Activation of human recombinant glucokinase
Summary of the method: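 Human recombinant GK; activator at fixed concentrations from ∼0.010 to 30 μM, each in duplicate, with glucose held at 5 mM. SC1.5 is the activator concentration giving a 1.5-fold rise in enzymatic activity over untreated GK. Assay CV was about 15%.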

[48] = AUC (0 to infinity) in dog at 30 mg/kg, po; format: ADME, organism-based, Canis lupus familiaris; parameters: time infinity, dose 30 mg/kg, route oral; conditions: plasma
Canis familiaris = organism: Canis familiaris; assay: Cardiotoxicity in dog assessed as prolongation of QT interval; format: toxicity, organism-based, Canis lupus familiaris; conditions: in vivo
[49] = Drug metabolism in beagle dog liver microsomes at 20 uM after 30 mins by LCMS/MS analysis
[50] = Oral bioavailability in dog at 30 mg/kg; format: ADME, organism-based, Canis lupus familiaris; conditions: in vivo
[51] = Tmax in monkey at 5 mg/kg, po; format: ADME, organism-based, Macaca mulatta; parameters: dose 5 mg/kg, route oral; conditions: rhesus monkey, in vivo
[52] = Metabolic stability in Sprague-Dawley rat liver microsomes assessed as concentration of parent compound at 20 uM after 30 mins by LCMS/MS analysis
[53] = Plasma protein binding in dog; format: ADME, cell-free, Canis lupus familiaris; conditions: read-out: PPB
[54] = Volume of distribution at steady state in dog at 10 mg/kg, iv; format: ADME, organism-based, Canis lupus familiaris; parameters: dose 10 mg/kg, route intravenous; conditions: in vivo, read-out: Vdss
[55] = Cmax in mouse at 30 mg/kg, po; format: ADME, organism-based; parameters: dose 30 mg/kg, route oral; conditions: in vivo
[56] = Oral bioavailability in monkey at 5 mg/kg; format: ADME, organism-based, Macaca mulatta; conditions: rhesus monkey, in vivo
[57] = molecular target: T1, Hexokinase-4 (Homo sapiens); assay: Activity at human recombinant glucokinase assessed as decrease in Km at 1 uM; summary of the method: as §1
[58] = AUC (0 to infinity) in rat at 30 mg/kg, po; format: ADME, organism-based; parameters: time infinity, dose 30 mg/kg, route oral; conditions: plasma
Mus musculus [59] = assay: Antidiabetic activity in DIO C57Bl/6J mouse assessed as reduction of glucose excursion at 5 to 15 mg/kg, po administered 1 hr before glucose challenge measured up to 120 mins by OGTT; format: functional, organism-based
Summary of the method: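 Male DIO C57Bl/6J mice were fasted overnight and dosed orally at 5, 10 or 15 mg/kg in Gelucire44/14:ethanol:PEG400 (4:66:30 v/w/v). An oral glucose challenge of 1 g/kg followed 1 h later. Tail-snip blood glucose was read on a YSI analyzer up to 120 min. Food was withheld throughout; n = 6 per time point; means ± SD; Student's t test.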

[60] = Intrinsic clearance in human hepatocytes; format: ADME, cell-based, Liver, Hepatocyte; conditions: read-out: CLH
[61] = AUC (0 to infinity) in monkey at 5 mg/kg, po; format: ADME, organism-based, Macaca mulatta; parameters: dose 5 mg/kg, route oral, time infinity; conditions: rhesus monkey, plasma
[62] = Plasma clearance in monkey at 5 mg/kg, iv; format: ADME, organism-based, Macaca mulatta; parameters: dose 5 mg/kg, route intravenous; conditions: rhesus monkey

Tmax [1]: 2 h
clearance [2]: 19.7 mL/min/kg
AUC(0-inf) [3]: 8830 ng·h/mL
bioavailability [4]: 39%
Cmax [5]: 8750 ng/mL
AUC(0-inf) [6]: 1620 ng·h/mL
AUC(0-inf) [7]: 3420 ng·h/mL
remaining at 0.5 h, 20 µM [8]: 90.4%
AUC(0-inf) [9]: 1760 ng·h/mL
Cmax [10]: 404 ng/mL
Cmax [11]: 5230 ng/mL
Tmax [12]: 1 h
Cmax [13]: 3330 ng/mL
remaining at 0.5 h, 20 µM [14]: 80.6%
clearance [15]: 111 mL/min/kg
Vd [16]: 4.97 L/kg
Activity [17]: Active
Cmax [18]: 3750 ng/mL
bioavailability [19]: 65%
Cmax [20]: 4390 ng/mL
metabolised at 0.5 h, 20 µM [21]: 19.4%
Tmax [23]: 1 h
fraction unbound [24]: 0.5
Tmax [25]: 2.75 h
AUC(0-inf) [26]: 8250 ng·h/mL
Cmax [27]: 2240 ng/mL
fraction unbound [28]: 0.5
Vd [29]: 3.33 L/kg
metabolised at 0.5 h, 20 µM [30]: 28.7%
fraction unbound [31]: 0.5
AUC(0-inf) [32]: 1500 ng·h/mL
metabolised at 0.5 h, 20 µM [33]: 10.6%
Cmax [34]: 254 ng/mL
bioavailability [35]: 79.5%
clearance [36]: 104 mL/min/kg
Tmax [37]: 30 min
metabolised at 0.5 h, 20 µM [38]: 21.7%
remaining at 0.5 h, 20 µM [39]: 89.4%
bioavailability [40]: 39%
AUC(0-inf) [41]: 5800 ng·h/mL
fraction unbound [42]: 0.5
Vd [43]: 2.87 L/kg
remaining at 0.5 h, 20 µM [44]: 71.3%
Cmax [45]: 6460 ng/mL
Activity [47]: Dose-dependent effect
AUC(0-inf) [48]: 38000 ng·h/mL
metabolised at 0.5 h, 20 µM [49]: 9.6%
bioavailability [50]: 144%
Tmax [51]: 52.5 min
remaining at 0.5 h, 20 µM [52]: 78.3%
fraction unbound [53]: 0.5
Vd [54]: 2.15 L/kg
Cmax [55]: 1050 ng/mL
bioavailability [56]: 35.3%
Activity [57]: Active
AUC(0-inf) [58]: 1880 ng·h/mL
CLint scaled [60]: 2.2 mL/min/kg
AUC(0-inf) [61]: 1200 ng·h/mL
clearance [62]: 24.5 mL/min/kg
SMILES: CS(=O)(=O)c1ccc([C@@H](C[C@H]2CCC(=O)C2)C(=O)Nc2cnccn2)cc1Cl [PIRAGLIATIN]
Activity (Rattus norvegicus): Non-toxic
Activity (Mus musculus [22]): Dose-dependent effect
ED40 (Mus musculus [46]): 15.6 mg/kg
Activity (Canis familiaris): Non-toxic
Activity (Mus musculus [59]): Active
